Counter-ions that a name gives are not always drawn.
Columns and labels:
[1] = target: Melanocyte-stimulating hormone receptor (Homo sapiens, UniProt Q01726); assay: Agonist activity at human MC1R expressed in CHO cells after 4 hrs by luciferase reporter gene assay
Summary of the method: (§1)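 CHO-6xCRE-luc+ cells expressing the human receptor, plated at 4000 cells/well in DMEM/F12 with 10% FBS 48 h before assay. Switched to serum-free medium 16 h before compound addition, then incubated 4 h at 37 °C. Luciferase read after 10 min dark adaptation. Activity expressed as % of fold stimulation by 1 × 10^-7 M NDP-aMSH (duplicate control wells).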

[2] = target: Melanocortin receptor 4 (Homo sapiens, UniProt P32245); assay: Agonist activity at human MC4R expressed in CHO cells after 4 hrs by luciferase reporter gene assay; summary of the method: as §1
Chain of Melanocortin receptor 4 (P32245 whole entry): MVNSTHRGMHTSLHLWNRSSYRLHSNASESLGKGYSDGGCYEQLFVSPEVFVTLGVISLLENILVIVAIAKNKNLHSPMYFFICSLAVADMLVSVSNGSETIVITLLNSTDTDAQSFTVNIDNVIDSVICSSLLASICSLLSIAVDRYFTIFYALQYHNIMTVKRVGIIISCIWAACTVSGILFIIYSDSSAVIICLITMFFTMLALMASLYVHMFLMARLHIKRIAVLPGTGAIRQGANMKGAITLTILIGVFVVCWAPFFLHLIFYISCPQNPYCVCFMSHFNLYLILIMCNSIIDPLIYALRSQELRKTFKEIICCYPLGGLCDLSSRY

Chain of Melanocyte-stimulating hormone receptor (Q01726 whole entry): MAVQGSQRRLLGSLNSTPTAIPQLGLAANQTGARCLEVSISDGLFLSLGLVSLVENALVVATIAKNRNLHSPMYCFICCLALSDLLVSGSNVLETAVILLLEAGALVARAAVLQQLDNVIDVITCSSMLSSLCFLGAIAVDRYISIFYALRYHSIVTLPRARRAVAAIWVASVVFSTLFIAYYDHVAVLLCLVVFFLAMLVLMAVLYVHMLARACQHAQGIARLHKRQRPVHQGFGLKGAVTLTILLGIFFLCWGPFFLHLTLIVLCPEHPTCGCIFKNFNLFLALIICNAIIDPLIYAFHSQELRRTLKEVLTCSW

| Structure (SMILES) | EC50 [1] [µM] | EC50 [2] [µM] |
| --- | --- | --- |
| CC(C)N(C(=O)CN1C=CN(c2ccccc2)C(=O)[C@@H](Cc2n[nH]c3ccccc23)C1=O)c1ccccc1 | > 31.6 | – |
| CC(C)N(C(=O)CN1C=CN(c2ccccc2)C(=O)C(Cc2n[nH]c3ccccc23)C1=O)c1ccc(O)cc1 (stereo unspecified) | – | > 31.6 |
| COc1ccc(N(C(=O)CN2C=CN(C3CCCCC3)C(=O)C(Cc3ccccc3)C2=O)C(C)C)cc1 (racemic) [(+/-)-2-[4-Cyclohexyl-5,7-dioxo-6-(phenylmethyl)-4,5,6,7-tetrahydro-1H-1,4-diazepin-1-yl]-N-(1-methylethyl)-N-[4-(methyloxy)phenyl]acetamide] | > 31.6 | > 31.6 |
| COc1ccc(N(C(=O)CN2C=CN(C3CCCCC3)C(=O)C(Cc3n[nH]c4ccccc34)C2=O)C(C)C)cc1 (racemic) [(+/-)-2-[4-Cyclohexyl-6-(1H-indazol-3-ylmethyl)-5,7-dioxo-4,5,6,7-tetrahydro-1H-1,4-diazepin-1-yl]-N-(1-methylethyl)-N-[4-(methyloxy)phenyl]acetamide trifluoroacetate] | > 31.6 | > 31.6 |
| COc1ccc(N(C(=O)CN2C=CN(Cc3ccccc3)C(=O)C(Cc3n[nH]c4ccccc34)C2=O)C(C)C)cc1 (racemic) [(+/-)-2-[6-(1H-Indazol-3-ylmethyl)-5,7-dioxo-4-(phenylmethyl)-4,5,6,7-tetrahydro-1H-1,4-diazepin-1-yl]-N-(1-methylethyl)-N-[4-(methyloxy)phenyl]acetamide] | – | > 31.6 |
| CC(C)N(C(=O)CN1C=CN(c2ccccc2)C(=O)C(Cc2n[nH]c3ccccc23)C1=O)c1ccc(N2CCOCC2)cc1 (racemic) [(+/-)-2-[6-(1H-Indazol-3-ylmethyl)-5,7-dioxo-4-phenyl-4,5,6,7-tetrahydro-1H-1,4-diazepin-1-yl]-N-(1-methylethyl)-N-[4-(4-morpholinyl)phenyl]acetamide] | – | > 31.6 |
| CC(C)N(C(=O)CN1C=CN(C)C(=O)C(Cc2n[nH]c3cc(F)ccc23)C1=O)c1ccc(F)cc1 (racemic) [(+/-)-2-{6-[(6-Fluoro-1H-indazol-3-yl)methyl]-4-methyl-5,7-dioxo-4,5,6,7-tetrahydro-1H-1,4-diazepin-1-yl}-N-(4-fluorophenyl)-N-(1-methylethyl)acetamide] | – | > 31.6 |
| COc1ccc(N(C(=O)CN2C=CN(c3ccccc3)C(=O)C(Cc3nn(C)c4ccccc34)C2=O)C(C)C)cc1 (racemic) [(+/-)-N-(1-methylethyl)-2-{6-[(1-methyl-1H-indazol-3-yl)methyl]-5,7-dioxo-4-phenyl-4,5,6,7-tetrahydro-1H-1,4-diazepin-1-yl}-N-[4-(methyloxy)phenyl]acetamide] | > 31.6 | > 31.6 |
